Assay results taken from ChEMBL document CHEMBL1144067, “Cancer chemopreventive agents (antitumor-promoters) from Ajuga decumbens” (J Nat Prod, 1999).

What was measured:
[1] = Cytotoxicity against human Raji cells assessed as cell viability at 100 molar ratio after 48 hrs; type: cell-based; settings: read-out: Activity
In short: (§1)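 Raji cells (EBV genome-carrying, Burkitt's lymphoma-derived) grown in RPMI-1640 and incubated 48 h at 37 °C with 4 mmol n-butyric acid, 32 pmol TPA (20 ng/mL) and test agent at 10–1000 mol ratio/TPA (0.32–32 nmol). Viability given as percentage of Raji cells; n = 3, ±S.D.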

[2] = tested on: Raji; assay: Inhibition of 12-O-tetradecanoylphorbol-13-acetate induced EBV-early antigen activation in human Raji cells at 100 molar ratio relative to control; type: cell-based; settings: human gammaherpesvirus 4
In short: (§2)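 Raji cells in RPMI-1640 treated 48 h at 37 °C with n-butyric acid (4 mmol), TPA (32 pmol = 20 ng/mL) and test agent at 10, 100, 500 or 1000 mol ratio/TPA (0.32–32 nmol). EA-positive cells in smears detected by indirect immunofluorescence; induction expressed relative to TPA positive control (100%), n = 3, ±S.D.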

[3] = Cytotoxicity against human Raji cells assessed as cell viability at 10 molar ratio after 48 hrs; type: cell-based; settings: read-out: Activity; in short: as §1
[4] = tested on: Mus musculus; assay: Inhibition of 4NQO-induced/glycerol-promoted carcinogenesis in mouse assessed number of mouse with pulmonary tumors at 1.27 mg/week administered twice weekly after 5 weeks of initiation for 22 weeks; type: functional; set-up: scale not given: the % may be the effect or the level left
In short: (§3)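 Female SPF ICR mice (6 weeks old), 15 per group. Initiation by single s.c. injection of 0.3 mg 4NQO in olive oil–cholesterol (20:1); promotion with 8% glycerol in drinking water ad libitum, test agent given at 0.0025% or 0.005%. Killed by cervical dislocation after 22-week promotion; pulmonary tumors counted per lobe under dissecting microscope. Student's t-test vs 4NQO + glycerol group.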

[5] = tested on: Mus musculus; assay: Inhibition of 4NQO-induced/glycerol-promoted carcinogenesis in mouse assessed number of pulmonary tumors per mouse at 1.27 mg/week administered twice weekly after 5 weeks of initiation for 22 weeks; type: functional; in short: as §3
[6] = tested on: Mus musculus; assay: Toxicity in 4NQO-induced/glycerol-promoted carcinogenesis mouse model assessed change in body weight at 1.27 mg/week administered twice weekly after 5 weeks of initiation for 22 weeks; type: organism-based; settings: in vivo
In short: (§4)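 Female ICR mice in the 4NQO (0.3 mg s.c.)-initiated, 8% glycerol drinking-water-promoted lung model, 15 per group, test agent at 0.0025% or 0.005%. Body weight recorded at end of the 22-week promotion period.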

[7] = tested on: Mus musculus; assay: Inhibition of DMBA-induced/TPA-promoted carcinogenesis in mouse assessed as number of skin papillomas per mouse at 85 nmol administered twice weekly after 1 week of initiation for 10 weeks; type: functional
In short: (§5)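 Female SPF ICR mice, 6 weeks old, 15 per group, backs shaved; single topical DMBA initiation (100 μg, 390 nmol) in 0.1 mL acetone. From 1 week after, promotion with TPA 1.7 nmol twice weekly, plus 85 nmol test agent. Papilloma incidence and number per mouse monitored weekly for 20 weeks.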

[8] = tested on: Mus musculus; assay: Inhibition of DMBA-induced/TPA-promoted carcinogenesis in mouse assessed as number of mouse bearing papillomas at 85 nmol administered twice weekly after 1 week of initiation for 8 weeks; type: functional; set-up: scale not given: the % may be the effect or the level left; in short: as §5
[9] = tested on: Mus musculus; assay: Inhibition of 4NQO-induced/glycerol-promoted carcinogenesis in mouse assessed number of pulmonary tumors per mouse at 2.54 mg/week administered twice weekly after 5 weeks of initiation for 22 weeks; type: functional; in short: as §3
[10] = tested on: Mus musculus; assay: Inhibition of DMBA-induced/TPA-promoted carcinogenesis in mouse assessed as number of mouse bearing papillomas at 85 nmol administered twice weekly after 1 week of initiation for 17 weeks; type: functional; set-up: scale not given: the % may be the effect or the level left; in short: as §5
[11] = tested on: Mus musculus; assay: Inhibition of 4NQO-induced/glycerol-promoted carcinogenesis in mouse assessed number of mouse with pulmonary tumors at 2.54 mg/week administered twice weekly after 5 weeks of initiation for 22 weeks; type: functional; set-up: scale not given: the % may be the effect or the level left; in short: as §3
[12] = tested on: Raji; assay: Inhibition of 12-O-tetradecanoylphorbol-13-acetate induced EBV-early antigen activation in human Raji cells at 500 molar ratio relative to control; type: cell-based; settings: human gammaherpesvirus 4; in short: as §2
[13] = tested on: Mus musculus; assay: Inhibition of DMBA-induced/TPA-promoted carcinogenesis in mouse assessed as number of skin papillomas per mouse at 85 nmol administered twice weekly after 1 week of initiation for 20 weeks; type: functional; in short: as §5
[14] = tested on: Raji; assay: Inhibition of 12-O-tetradecanoylphorbol-13-acetate induced EBV-early antigen activation in human Raji cells at 1000 molar ratio relative to control; type: cell-based; settings: human gammaherpesvirus 4; in short: as §2
[15] = tested on: Mus musculus; assay: Inhibition of DMBA-induced/TPA-promoted carcinogenesis in mouse assessed as number of mouse bearing papillomas at 85 nmol administered twice weekly after 1 week of initiation for 10 weeks; type: functional; set-up: scale not given: the % may be the effect or the level left; in short: as §5
[16] = tested on: Mus musculus; assay: Toxicity in 4NQO-induced/glycerol-promoted carcinogenesis mouse model assessed change in body weight at 2.54 mg/week administered twice weekly after 5 weeks of initiation for 22 weeks; type: organism-based; settings: in vivo; in short: as §4
[17] = Cytotoxicity against human Raji cells assessed as cell viability at 500 molar ratio after 48 hrs; type: cell-based; settings: read-out: Activity; in short: as §1
[18] = tested on: Raji; assay: Inhibition of 12-O-tetradecanoylphorbol-13-acetate induced EBV-early antigen activation in human Raji cells at 10 molar ratio relative to control; type: cell-based; settings: human gammaherpesvirus 4; in short: as §2

`CC(=O)O[C@@]1(C)C[C@@H](O)[C@]2(O)C=CO[C@@H](O[C@@H]3O[C@H](CO)[C@@H](O)[C@H](O)[C@H]3O)[C@@H]21` showed a viability at 48 h, 100 molar ratio [1] of over 80%, an EBV-EA induction remaining (% of TPA control) [2] of 62.6% and a viability at 48 h, 10 molar ratio [3] of over 80%. For the same compound, the Activity [4] was 53.3%, the Activity [5] was 1.1 and the Activity [6] was “Non-toxic”. The Activity [7] was 2, the Activity [8] was 10% and the Activity [9] was 0.9. The Activity [10] was 80%, the Activity [11] was 46.6% and the EBV-EA induction remaining (% of TPA control) [12] was 19.9%. It also gave an Activity [13] of 6, an EBV-EA induction remaining (% of TPA control) [14] of 0% and an Activity [15] of 20%. The Activity [16] was “Non-toxic”, the viability at 48 h, 500 molar ratio [17] was over 80% and the EBV-EA activation relative to TPA control [18] was 89.5%.
